Test results as given in ChEMBL document CHEMBL3585241, “Synthesis and biological evaluation of thiabendazole derivatives as anti-angiogenesis and vascular disrupting agents” (Bioorg Med Chem, 2015).
pIC50: −log10 of the molar value. The source made the active and inactive calls. No cut-off for these calls is given here.

Columns and labels:
HUVEC [1] = assay: Cytotoxicity against HUVEC assessed as inhibition of cell proliferation rate at 100 uM after 72 hrs by MTT assay relative to control; format: functional; settings: Homo sapiens
HUVEC [2] = assay: Cytotoxicity against HUVEC assessed as inhibition of cell proliferation rate at 10 uM after 72 hrs by MTT assay relative to control; format: functional; settings: Homo sapiens
A549 [3] = assay: Inhibition of alpha-tubulin formation in human A549 cells at 50 nM after 24 hrs by TRITC/Hoechst 33258 staining-based immunofluorescence microscopic analysis; format: cell-based
Tubulin (Bos taurus) [4] = biological target: T1, Tubulin (Bos taurus) (UniProt Q6B856+Q862F3); assay: Inhibition of bovine brain tubulin polymerization at 10 uM measured every 5 secs for 0 to 3 mins , 10 secs for 3 to 5 mins, 30 secs for 5 to 10 mins, 60 secs for 10 to 17 mins by spectrophotometric analysis
HUVEC [5] = assay: Antiangiogenic activity in HUVEC assessed as inhibition of tubular structure formation at 0.033 to 0.33 uM after 8 hrs by microscopic analysis; format: functional, cell-based; settings: Homo sapiens
Thoracic aorta = assay: Antiangiogenic activity in Sprague-Dawley rat thoracic aorta ring assessed as inhibition of microvessel outgrowth at 0.33 uM measured on day 6 by inverse microscopic analysis; format: functional, tissue-based
Summary of the method: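 Aortas from 6-week Sprague Dawley rats taken under ether anesthesia, rinsed in serum-free M199 and cut into 1-mm rings. Rings embedded in Matrigel and held 1 h at 37 °C. Serum-free M199, with or without 20% FBS, then added with test agents at various concentrations. Sprouting imaged by inverted microscope on day 6.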

Tubulin (Bos taurus) [6] = biological target: T1, Tubulin (Bos taurus); assay: Inhibition of bovine brain tubulin polymerization at 3 uM measured every 5 secs for 0 to 3 mins , 10 secs for 3 to 5 mins, 30 secs for 5 to 10 mins, 60 secs for 10 to 17 mins by spectrophotometric analysis
Tubulin (Bos taurus) [7] = biological target: T1, Tubulin (Bos taurus); assay: Inhibition of bovine brain tubulin polymerization at 5 uM by spectrophotometric analysis; settings: TDE = time-dependent effect
Summary of the method: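 MAP-rich bovine brain tubulin (2 mg/mL) in 80 mM PIPES pH 6.9, 2 mM MgCl2, 0.5 mM EGTA, 5% glycerol, with DMSO or compound at 5 µM. Polymerization started with 1 mM GTP at 37 °C. Absorbance at 340 nm followed over 17 min (5 s intervals to 3 min, 10 s to 5 min, 30 s to 10 min, 60 s to 17 min).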

HUVEC [8] = assay: Cytotoxicity against HUVEC assessed as inhibition of cell proliferation rate after 72 hrs by MTT assay; format: functional, cell-based; settings: Homo sapiens
Summary of the method: (§1)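 Cells seeded at 3.5 × 10^4 cells/mL and cultured 24 h (37 °C, 5% CO2), then exposed to compounds for 72 h. DMSO at 0.5% final served as the vehicle control. IC50 taken from triplicate experiments, reported as mean.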

HUVEC [9] = assay: Induction of vascular disruption in HUVEC after 16 hrs by inverted microscopic analysis; format: functional, cell-based; settings: Homo sapiens
A549 [10] = assay: Inhibition of alpha-tubulin formation in human A549 cells at 250 uM after 24 hrs by TRITC/Hoechst 33258 staining-based immunofluorescence microscopic analysis; format: cell-based
A549 [11] = assay: Cytotoxicity against human A549 cells assessed as inhibition of cell proliferation rate after 72 hrs by MTT assay; format: functional, cell-based; settings: A549, 72 h; summary of the method: as §1
HepG2 = assay: Cytotoxicity against human HepG2 cells assessed as inhibition of cell proliferation rate after 72 hrs by MTT assay; format: functional, cell-based; settings: HepG2, 72 h; summary of the method: as §1
HCT-116 = assay: Cytotoxicity against human HCT116 cells assessed as inhibition of cell proliferation rate after 72 hrs by MTT assay; format: functional, cell-based; settings: HCT-116, 72 h; summary of the method: as §1

Compound: c1cc2[nH]c(-c3cscn3)nc2cn1
- inhibition at 100 µM (HUVEC [1]): 0%
- inhibition at 10 µM (HUVEC [2]): 8%

Compound: Cc1ccc2nc(-c3ccccn3)[nH]c2c1
- inhibition at 100 µM (HUVEC [1]): 10%
- inhibition at 10 µM (HUVEC [2]): 7%

Compound: CC[C@]1(O)C[C@@H]2CN(CCc3c([nH]c4ccccc34)[C@@](C(=O)OC)(c3cc4c(cc3OC)N(C)[C@H]3[C@@](O)(C(=O)OC)[C@H](OC(C)=O)[C@]5(CC)C=CCN6CC[C@]43[C@@H]65)C2)C1
- inhibition (A549 [3]): Active

Compound: CC(=O)O[C@H]1C(=O)[C@@]2(C)[C@H]([C@H](OC(=O)c3ccccc3)[C@]3(O)C[C@H](OC(=O)[C@H](O)[C@@H](NC(=O)c4ccccc4)c4ccccc4)C(C)=C1C3(C)C)[C@]1(OC(C)=O)CO[C@@H]1C[C@@H]2O
- inhibition (Tubulin (Bos taurus) [4]): inactive

Compound: CCN(CC)CCNC(=O)c1c(C)[nH]c(/C=C2\C(=O)Nc3ccc(F)cc32)c1C
- inhibition (HUVEC [5]): Active
- inhibition (Thoracic aorta): Active

Compound: c1ccc2cc3[nH]c(-c4cscn4)nc3cc2c1
- inhibition at 100 µM (HUVEC [1]): 59%
- inhibition at 10 µM (HUVEC [2]): 2%

Compound: c1ccc(Cn2c(-c3ccccc3)nc3ccccc32)cc1
- inhibition at 100 µM (HUVEC [1]): 38%
- inhibition at 10 µM (HUVEC [2]): 7%

Compound: COC(=O)Nc1nc2cc(C(=O)c3cccs3)ccc2[nH]1
- inhibition (Tubulin (Bos taurus) [6]): Active

Compound: Cc1cc2nc(-c3cscn3)[nH]c2cc1C
- inhibition at 100 µM (HUVEC [1]): 0%
- inhibition at 10 µM (HUVEC [2]): 0%

Compound: O=C(Nc1scnc1-c1nc2ccccc2[nH]1)NC1CC1
- inhibition (Tubulin (Bos taurus) [7]): tde

Compound: Clc1ccc2[nH]c(-c3cscn3)nc2c1
- inhibition at 100 µM (HUVEC [1]): 53%
- inhibition at 10 µM (HUVEC [2]): 7%

Compound: c1ccc2[nH]cnc2c1 [BENZIMIDAZOLE]
- pIC50 (HUVEC [8]): < 4.00
- pIC50 (HUVEC [9]): < 3.60
- inhibition (A549 [10]): Active
- inhibition at 100 µM (HUVEC [1]): 11%
- pIC50 (A549 [11]): < 4.00
- pIC50 (HepG2): < 4.00
- inhibition at 10 µM (HUVEC [2]): 0%
- pIC50 (HCT-116): < 4.00

Compound: O=C(c1ccccc1)c1ccc2[nH]c(-c3cscn3)nc2c1
- inhibition (Tubulin (Bos taurus) [7]): tde
